From ChEMBL document CHEMBL4364265, “Oridonin derivatives as potential anticancer drug candidates triggering apoptosis through mitochondrial pathway in the liver cancer cells” (Eur J Med Chem, 2019)
Calls of active or inactive are those of the source. The rule behind the calls is not given here.

Experiments:
PLC-PRF-5 [1] = assay: Induction of cell cycle arrest in human PLC/PRF/5 cells assessed as accumulation at S phase at 0.25 uM incubated for 24 hrs by PI staining based flow cytometric analysis (reference value: 42.03%); assay type: functional
PLC-PRF-5 [2] = assay: Induction of apoptosis in human PLC/PRF/5 cells assessed as necrotic cells at 0.25 uM incubated for 24 hrs by annexin V staining based cell counting method (reference value: 0.59%); assay type: functional
HepG2 [3] = assay: Inhibition of colony formation in human HepG2 cells at 0.1 to 1 uM incubated for 10 days by crystal violet staining based microscopic method; assay type: functional, cell-based
Outline: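 Five hundred cells plated per 30 mm dish and left 12 h. Medium with compound was added (0, 0.1, 0.5, 1 µM) or DMSO as negative control, and cells grew 10 days. Colonies were fixed in methanol 15 min, stained with 0.1% crystal violet 15 min, photographed and counted. Colony size was checked by microscope. Relative colony number is mean ± SD of ≥3 independent experiments.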

PLC-PRF-5 [4] = assay: Induction of cell cycle arrest in human PLC/PRF/5 cells assessed as accumulation at G2 phase at 1 uM incubated for 24 hrs by PI staining based flow cytometric analysis (reference value: 18.05%); assay type: functional
PLC-PRF-5 [5] = assay: Inhibition of colony formation in human PLC/PRF/5 cells assessed as decrease in colony size at 0.1 to 1 uM incubated for 10 days by crystal violet staining based microscopic method
HepG2 [6] = assay: Induction of apoptosis in human HepG2 cells assessed as live cells at 0.25 uM incubated for 24 hrs by annexin V staining based cell counting method (reference value: 87.35%); assay type: functional
HepG2 [7] = assay: Induction of apoptosis in human HepG2 cells assessed as upregulation of cleaved caspase 3 protein expression level incubated for 24 hrs by Western blot analysis; assay type: functional, cell-based
Outline: (§1)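 Cells were treated 24 h in DMEM with 0, 0.25, 0.5, 1.0 or 1.25 µM compound. Adherent and floating cells were lysed in RIPA on ice and protein measured by BCA. Equal protein was run on 7.5–12.5% SDS-PAGE and transferred to PVDF. Membranes were blocked in 5% milk/PBST, incubated with primary antibody overnight at 4 °C, and detected by ECL.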

PLC-PRF-5 [8] = assay: Induction of ROS generation in human PLC/PRF/5 cells by DCFH-DA staining-based flow cytometric analysis; assay type: functional, cell-based
Outline: (§2)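 Cells were treated with 0, 0.25, 0.5 or 1 µM compound, stained with 10 µM DCFH-DA for 20 min at 37 °C, washed three times, resuspended in PBS and read by flow cytometry. Data are mean ± SD of three independent experiments.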

HepG2 [9] = assay: Antiproliferative activity against human HepG2 cells incubated for 72 hrs by CCK8 cells; assay type: functional, cell-based; details: HepG2, 72 h
Outline: (§3)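 CCK-8 proliferation assay. 10,000 cells per well were preincubated 24 h at 37 °C with 5% CO2, then given compound dissolved in DMSO and incubated 72 h. CCK-8 was added for 4 h and absorbance read at 450 nm. IC50 was taken from dose-response curves as mean ± SEM of at least three independent experiments, with paclitaxel as positive control. HepG2 and L-O2 were grown in DMEM/10% FBS; A549 and RPMI-8226 in RPMI 1640/10% FBS.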

PLC-PRF-5 [10] = assay: Induction of apoptosis in human PLC/PRF/5 cells assessed as live cells at 1 uM incubated for 24 hrs by annexin V staining based cell counting method (reference value: 88.95%); assay type: functional
PLC-PRF-5 [11] = assay: Induction of ROS generation in human PLC/PRF/5 cells at 1 uM by DCFH-DA staining-based flow cytometric analysis relative to control; assay type: functional; outline: as §2
A549 = assay: Antiproliferative activity against human A549 cells incubated for 72 hrs by CCK8 cells; assay type: functional, cell-based; details: A549, 72 h; outline: as §3
HepG2 [12] = assay: Induction of cell cycle arrest in human HepG2 cells assessed as accumulation at G2 phase at 0.5 uM incubated for 24 hrs by PI staining based flow cytometric analysis (reference value: 25.55%); assay type: functional
PLC-PRF-5 [13] = assay: Induction of cell cycle arrest in human PLC/PRF/5 cells assessed as accumulation at G1 phase at 0.5 uM incubated for 24 hrs by PI staining based flow cytometric analysis (reference value: 34.78%); assay type: functional
HepG2 [14] = assay: Induction of apoptosis in human HepG2 cells assessed as shrunken chromatin at 0.25 to 1 uM incubated for 24 hrs by Hoechst 33258 dye based fluorescence microscopic method; assay type: functional, cell-based
Outline: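 About 2 × 10^4 cells per well were plated overnight and treated 24 h with 0, 0.25, 0.5 or 1 µM compound. Cells were fixed in 4% paraformaldehyde for 30 min at room temperature, stained with 20 µg/mL Hoechst 33258 for 20 min at 37 °C, and imaged by fluorescence microscopy.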

PLC-PRF-5 [15] = assay: Induction of apoptosis in human PLC/PRF/5 cells assessed as early apoptotic cells at 1 uM incubated for 24 hrs by annexin V staining based cell counting method (reference value: 5.65%); assay type: functional
PLC-PRF-5 [16] = assay: Induction of cell cycle arrest in human PLC/PRF/5 cells assessed as accumulation at S phase at 0.5 uM incubated for 24 hrs by PI staining based flow cytometric analysis (reference value: 42.03%); assay type: functional
HepG2 [17] = assay: Induction of cell cycle arrest in human HepG2 cells assessed as accumulation at G1 phase at 0.5 uM incubated for 24 hrs by PI staining based flow cytometric analysis (reference value: 37.06%); assay type: functional
PLC-PRF-5 [18] = assay: Induction of apoptosis in human PLC/PRF/5 cells assessed as late apoptotic cells at 1 uM incubated for 24 hrs by annexin V staining based cell counting method (reference value: 4.81%); assay type: functional
PLC-PRF-5 [19] = assay: Induction of cell cycle arrest in human PLC/PRF/5 cells assessed as accumulation at S phase at 1 uM incubated for 24 hrs by PI staining based flow cytometric analysis (reference value: 42.03%); assay type: functional
HepG2 [20] = assay: Induction of apoptosis in human HepG2 cells assessed as early apoptotic cells at 1 uM incubated for 24 hrs by annexin V staining based cell counting method (reference value: 3.60%); assay type: functional
PLC-PRF-5 [21] = assay: Induction of apoptosis in human PLC/PRF/5 cells assessed as upregulation of cleaved caspase 3 protein expression level incubated for 24 hrs by Western blot analysis; assay type: functional, cell-based
Outline: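 After 24 h exposure (0, 0.25, 0.5, 1.0 and 1.25 µM), adherent plus floating cells collected, lysed in RIPA on ice 30 min, protein quantified by BCA; equal protein run on 7.5–12.5% SDS gels, transferred to PVDF, blocked 30 min in 5% milk/PBST, primary antibody overnight at 4 °C, ECL detection.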

HepG2 [22] = assay: Induction of apoptosis in human HepG2 cells assessed as increase in cytochrome c protein expression level at 0.25 to 1.25 uM incubated for 24 hrs by Western blot analysis; assay type: functional, cell-based; outline: as §1
HepG2 [23] = assay: Induction of apoptosis in human HepG2 cells assessed as live cells at 0.5 uM incubated for 24 hrs by annexin V staining based cell counting method (reference value: 87.35%); assay type: functional
HepG2 [24] = assay: Induction of cell cycle arrest in human HepG2 cells assessed as accumulation at G1 phase at 0.25 uM incubated for 24 hrs by PI staining based flow cytometric analysis (reference value: 37.06%); assay type: functional
PLC-PRF-5 [25] = assay: Induction of apoptosis in human PLC/PRF/5 cells assessed as down regulation of Bcl2 protein expression level incubated for 24 hrs by Western blot analysis; assay type: functional, cell-based; outline: as §1

IC50 (HepG2 [9]): 1360 nM
IC50 (A549): 12 µM
SMILES: C=C1C(=O)[C@]23[C@H](OC(=O)/C=C/c4ccc(OC)cc4)[C@H]1CC[C@H]2[C@@]12CO[C@]3(O)[C@@H](O)[C@@H]1C(C)(C)CC[C@@H]2O
Activity (PLC-PRF-5 [1]): 46.59%
Activity (PLC-PRF-5 [2]): 0.91%
inhibition (HepG2 [3]): Active
Activity (PLC-PRF-5 [4]): 6.11%
inhibition (PLC-PRF-5 [5]): Active
Activity (HepG2 [6]): 81.95%
Activity (HepG2 [7]): Dose-dependent effect
Activity (PLC-PRF-5 [8]): Dose-dependent effect
Activity (PLC-PRF-5 [10]): 33.5%
fold change (FC) (PLC-PRF-5 [11]): 3
Activity (HepG2 [12]): 23.84%
Activity (PLC-PRF-5 [13]): 43.49%
Activity (HepG2 [14]): Active
Activity (PLC-PRF-5 [15]): 29.39%
Activity (PLC-PRF-5 [16]): 39.83%
Activity (HepG2 [17]): 39.07%
Activity (PLC-PRF-5 [18]): 36.66%
Activity (PLC-PRF-5 [19]): 43.13%
Activity (HepG2 [20]): 21.8%
Activity (PLC-PRF-5 [21]): Dose-dependent effect
Activity (HepG2 [22]): Active
Activity (HepG2 [23]): 77.75%
Activity (HepG2 [24]): 38.04%
Activity (PLC-PRF-5 [25]): Dose-dependent effect
